Measurements: ChEMBL document CHEMBL5715960, “Epigenetic Co-Deregulation of EZH2/TET1 is a Senescence-Countering, Actionable Vulnerability in Triple-Negative Breast Cancer” (Theranostics, 2019)
Calls of active or inactive are those of the source. The rule behind the calls is not given here.

Legend:
[1] = system: SK-BR-3; assay: Antiproliferative activity in human SK-BR-3 cells assessed as increase in SA-beta-gal positive cells at 2 uM for 5 days by SA-beta-gal staining analysis; assay type: toxicity, cell-based; details: sk-br-3, 120 h, time 5 day
In short: (§1)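 GSK343 2 µM or DMSO for 5 days, then chromogenic SA-β-gal staining and counting of positive cells. Triplicate; mean ± SD.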

[2] = system: MDA-MB-436; assay: Antitumor activity against human MDA-MB-436 cells xenografted in Crl:NU-Foxn1-nu/nu mouse assessed as reduction in tumor administered at 5 mg/kg, ip in presence of adriamycin treated for 21 days; assay type: functional, organism-based; details: time 21.0 day
[3] = system: MDA-MB-453; assay: Antiproliferative activity against human MDA-MB-453 cells assessed as increase in cell death at 10 uM for 2 days by Guava viacount assay; assay type: functional, cell-based; details: time 2.0 day
In short: (§2)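 Cells plated at 2 × 10^4 (24-well) or 1 × 10^5 (12-well), exposed to a range of GSK343 concentrations for 2 days against DMSO solvent control; cell number and viability read by Guava ViaCount flow cytometry, relative to DMSO. Triplicate; mean ± SD.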

[4] = system: MDA-MB-231; assay: Effect on human MDA-MB-231 cells expressing shTET1 assessed as increase in H3K9me3 cascade by immunoblot analysis; assay type: functional, cell-based
[5] = system: MDA-MB-436; assay: Effect on human MDA-MB-436 cells assessed as increase in TET1 transcription by qRT-PCR analysis; assay type: functional, cell-based
In short: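 qRT-PCR of TET1, TET2 and TET3 transcripts in breast cancer cells exposed to GSK343 (2 µM unless otherwise indicated), shown relative to DMSO-treated cells. Mean ± SD, triplicate unless stated.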

[6] = system: BT-474; assay: Induction of cell cycle arrest in human BT-474 cells assessed as accumulation of cells at S phase measured at 2 uM by BrdU/PI staining based flow cytometric analysis (reference value: 28.6%); assay type: functional
[7] = system: MCF7; assay: Upregulation of CDKN1A gene in human MCF7 cells at 2 uM by qRT-PCR analysis; assay type: functional, cell-based
In short: (§3)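 Relative transcript levels measured by qRT-PCR in cells treated with 2 µM inhibitor, normalised to DMSO-treated control cells. Triplicate experiments unless stated otherwise; mean ± SD reported; unpaired two-tailed Student's t-test at p < 0.05.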

[8] = system: MCF7; assay: Effect on human MCF7 cells assessed as decrease in H3K27me3 level at 2 uM in presence of adriamycin by immunoblot analysis; assay type: functional, cell-based
In short: (§4)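 Immunoblot of MDA-MB-231 and MCF7 lysates after 0.005 µg/ml adriamycin with or without 2 µM GSK343, or DMSO. α-Tubulin and total H3 used as loading controls.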

[9] = system: MDA-MB-436; assay: Antiproliferative activity in human MDA-MB-436 cells expressing shTET1 assessed as increase in SA-beta-gal positive cells by SA-beta-gal staining analysis (reference value: 8.2+/-2.4%); assay type: functional
[10] = system: MDA-MB-231; assay: Induction of apoptosis in human MDA-MB-231 cells assessed as decrease in accumulation of cells at S phase in presence of adriamycin by BrdU/PI-based cell cycle analysis; assay type: functional
In short: (§5)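 Cell cycle by BrdU/PI staining and flow cytometry, giving G1, S and G2 fractions. Cells received 0.005 µg/ml adriamycin with or without 2 µM GSK343, or DMSO. Mean ± SD.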

[11] = system: MDA-MB-231; assay: Antiproliferative activity against human MDA-MB-231 cells assessed as increase in global H3K9me3 expression level by immunoblot analysis; assay type: functional, cell-based
In short: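 Cells exposed to GSK343 at 2 µM (standard level unless stated otherwise), lysed and immunoblotted; α-tubulin and total H3 as loading controls.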

[12] = system: MDA-MB-361; assay: Cytotoxicity against human MDA-MB-361 cells at 0.5 to 2 uM for 2 days by Guava viacount assay; assay type: toxicity, cell-based; details: mda-mb-361, 48 h, dose 0.5-2 µM, time 2 day; in short: as §2
[13] = system: MDA-MB-436; assay: Induction of apoptosis in human MDA-MB-436 cells assessed as decrease in accumulation of cells at S phase in presence of adriamycin by BrdU/PI-based cell cycle analysis; assay type: functional; in short: as §5
[14] = system: MDA-MB-436; assay: Effect on human MDA-MB-436 cells expressing shTET1 assessed as increase in H3K9me3 cascade by immunoblot analysis; assay type: functional, cell-based
[15] = system: MCF7; assay: Induction of cell cycle arrest in human MCF7 cells assessed as accumulation of cells at G1 phase measured at 2 uM by BrdU/PI staining based flow cytometric analysis (reference value: 65.2%); assay type: functional
[16] = system: MDA-MB-231; assay: Antitumor activity against human MDA-MB-231 cells xenografted in Crl:NU-Foxn1-nu/nu mouse assessed as reduction in tumor administered at 5 mg/kg, ip in presence of adriamycin treated for 21 days; assay type: functional, organism-based; details: time 21.0 day
[17] = system: MDA-MB-436; assay: Effect on human MDA-MB-436 cells expressing shTET1 assessed as reduction in cyclinA by immunoblot analysis; assay type: functional, cell-based
[18] = system: MDA-MB-436; assay: Downregulation of E2F1 in human MDA-MB-436 cells at 2 uM for 2 days by immunoblot analysis; assay type: functional, cell-based; details: time 2.0 day
[19] = system: MDA-MB-436; assay: Effect on human MDA-MB-436 cells expressing shTET1 assessed as increase in p21 cascade by immunoblot analysis; assay type: functional, cell-based
[20] = system: MDA-MB-361; assay: Antiproliferative activity in human MDA-MB-361 cells assessed as increase in SA-beta-gal positive cells at 2 uM for 5 days by SA-beta-gal staining analysis; assay type: toxicity, cell-based; details: mda-mb-361, 120 h, time 5 day; in short: as §1
[21] = system: MDA-MB-436; assay: Effect on human MDA-MB-436 cells expressing shTET1 assessed as increase in p53 cascade by immunoblot analysis; assay type: functional, cell-based
[22] = system: MCF7; assay: Effect on human MCF7 cells assessed as increase in TET1 level at 2 uM in presence of adriamycin by immunoblot analysis; assay type: functional, cell-based; in short: as §4
[23] = system: MDA-MB-436; assay: Effect on […] in human MDA-MB-436 cells assessed as repression in TET1 promoter EZH2 by ChiP-qPCR analysis; assay type: functional, cell-based
In short: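 Cells treated with GSK343 or DMSO; chromatin immunoprecipitated with anti-EZH2 or anti-H3K27me3 antibody and quantified by qPCR with primers for the TET1 promoter; input as internal control, IgG as negative control.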

[24] = system: MDA-MB-436; assay: Upregulation of TP53 gene in human MDA-MB-436 cells at 2 uM by qRT-PCR analysis; assay type: functional, cell-based; in short: as §3
[25] = system: MDA-MB-436; assay: Antiproliferative activity in human MDA-MB-436 cells expressing vector assessed as increase in SA-beta-gal positive cells by SA-beta-gal staining analysis (reference value: 10.3+/-3.7%); assay type: functional
[26] = system: MDA-MB-231; assay: Cytotoxicity against human MDA-MB-231 cells assessed as killing of cells at 2 uM in presence of adriamycin; assay type: functional, cell-based
In short: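 Viability after a range of adriamycin concentrations given alone or together with 2 µM GSK343, measured by Guava ViaCount; mean ± SD.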

[27] = system: MDA-MB-231; assay: Downregulation of EZH2 transcription in human MDA-MB-231 cells at 2 uM for 2 days by immunoblot analysis; assay type: functional, cell-based; details: time 2.0 day
[28] = system: MDA-MB-231; assay: Effect on human MDA-MB-231 cells assessed as apoptotic phenotype by measuring increase in p53 expression level at 2 uM in presence of adriamycin by immunoblot analysis; assay type: functional, cell-based
In short: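 Immunoblot of cell lysates after 0.05 µg/ml adriamycin alone, with 2 µM GSK343, or DMSO. α-Tubulin and total H3 used as loading controls.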

CCCc1cc(C)[nH]c(=O)c1CNC(=O)c1cc(-c2ccnc(N3CCN(C)CC3)c2)cc2c1cnn2C(C)C
Activity [1]: Non-Toxic | Activity [2]: Active | Activity [3]: Active | Activity [4]: inactive | Activity [5]: Active | Activity [6]: 26.8% | Activity [7]: inactive | Activity [8]: inactive | Activity [9]: 20.3% | Activity [10]: Active | Activity [11]: Active | Activity [12]: Non-Toxic | Activity [13]: Active | Activity [14]: inactive | Activity [15]: 66.1% | Activity [16]: Active | Activity [17]: inactive | Activity [18]: Active | Activity [19]: inactive | Activity [20]: Non-Toxic | Activity [21]: inactive | Activity [22]: inactive | Activity [23]: Active | Activity [24]: Active | Activity [25]: 46.4% | Activity [26]: Active | Activity [27]: Active | Activity [28]: Active
